# Experimental data as given in ChEMBL document CHEMBL1795219, “4-alkoxy-3-arylfuran-2(5H)-ones as inhibitors of tyrosyl-tRNA synthetase: synthesis, molecular docking and antibacterial evaluation” (Bioorg Med Chem, 2011).
# Tested on: Candida albicans
# Assay: Antibacterial activity against Candida albicans ATCC 10231 after 48 hrs by MTT colorimetric method
# Format: functional
# Conditions: ATCC 10231, 48 h
row,MIC50 [µg/mL],SMILES
1,47.2,O=C1OCC(OCCN2CCOCC2)=C1c1cccc(O)c1
2,1.1,O=C1OCC(OCCN2CCOCC2)=C1c1ccc(O)cc1
3,12.7,O=C1OCC(OCCN2CCOCC2)=C1c1ccc(Br)cc1
4,> 50,COc1cccc(C2=C(OCCN3CCOCC3)COC2=O)c1
5,> 50,O=C1OCC(OCCN2CCOCC2)=C1c1cccc(Br)c1
6,2.9,O=C1OCC(OCCN2CCOCC2)=C1c1ccc(Cl)cc1
7,34.2,O=C1OCC(OCCN2CCOCC2)=C1c1ccccc1
8,> 50,CN1CCN(CCOC2=C(c3ccccc3)C(=O)OC2)CC1
9,> 50,CCCNCCOC1=C(c2ccccc2)C(=O)OC1

row,SMILES,MIC50 [µg/mL]
1,CC(=O)N1CCN(c2ccc(OCC3COC(Cn4ccnc4)(c4ccc(Cl)cc4Cl)O3)cc2)CC1 (configuration not stated) [KETOCONAZOLE],3.8

# Tested on: not listed separately
# Assay: Inhibition of Staphylococcus aureus TyrRS expressed in Escherichia coli using L-[ring-3,5-3H] tyrosine preincubated for 10 mins by scintillation counting
# Conditions: not given
# Procedure, shortened: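 Aminoacylation assay with purified TyrRS (0.2 nM). Enzyme preincubated with a range of inhibitor concentrations for 10 min at room temperature, then prewarmed mix added at 37 °C. Final mix: 100 mM Tris/Cl pH 7.9, 50 mM KCl, 16 mM MgCl2, 5 mM ATP, 3 mM DTT, 4 mg/ml E. coli MRE600 tRNA, 10 uM tritiated L-tyrosine. Stopped at intervals in ice-cold 7% TCA, filtered, scintillation counted. Rate linear, under 50% tRNA acylation. IC50 is the concentration halving activity.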
row,IC50 [µM],SMILES
1,> 100,O=C1OCC(OCCNCc2ccccc2)=C1c1ccccc1
2,25.6,O=C1OCC(OCCN2CCOCC2)=C1c1cccc(O)c1
3,0.1,O=C1OCC(OCCN2CCOCC2)=C1c1ccc(O)cc1
4,> 100,O=C1OCC(OCCN2CCCCC2)=C1c1ccc(F)c(F)c1
5,53.6,O=C1OCC(OCCN2CCCCC2)=C1c1ccccc1
6,2.4,O=C1OCC(OCCN2CCOCC2)=C1c1ccc(Br)cc1
7,37.5,COc1cccc(C2=C(OCCN3CCOCC3)COC2=O)c1
8,> 100,COc1ccc(C2=C(OCCNC3CCCCC3)COC2=O)cc1OC
9,32.8,COc1ccc(C2=C(OCCN3CCOCC3)COC2=O)cc1
10,24.3,O=C1OCC(OCCN2CCOCC2)=C1c1cccc(Br)c1
11,20.5,O=C1OCC(OCCN2CCOCC2)=C1c1cccc(Cl)c1
12,71.9,CCCCNCCOC1=C(c2ccccc2)C(=O)OC1
13,0.62,O=C1OCC(OCCN2CCOCC2)=C1c1ccc(Cl)cc1
14,6.2,O=C1OCC(OCCN2CCOCC2)=C1c1ccccc1
15,8.6,CN1CCN(CCOC2=C(c3ccccc3)C(=O)OC2)CC1
16,> 100,O=C1OCC(OCCNNc2ccc([N+](=O)[O-])cc2)=C1c1ccccc1
17,35.5,O=C1OCC(OCCN2CCCC2)=C1c1ccccc1
18,> 100,CN1CCN(CCOC2=C(c3ccc(Cl)c(Cl)c3)C(=O)OC2)CC1
19,> 100,COc1ccc(C2=C(OCCN3CCN(C)CC3)COC2=O)cc1OC
20,29.1,CCCNCCOC1=C(c2ccccc2)C(=O)OC1
21,> 100,COc1ccc(C2=C(OCCN3CCCCC3)COC2=O)cc1OC
22,87.4,O=C1OCC(OCCNC2CCCCC2)=C1c1ccccc1

# Tested on: Staphylococcus aureus
# Assay: Antibacterial activity against Staphylococcus aureus ATCC 25923 after 24 hrs by MTT colorimetric method
# Format: functional
# Conditions: ATCC 25923, 24 h
row,MIC50 [µg/mL],SMILES
1,34.3,O=C1OCC(OCCN2CCOCC2)=C1c1cccc(O)c1
2,0.23,O=C1OCC(OCCN2CCOCC2)=C1c1ccc(O)cc1
3,1.2,NC[C@H]1O[C@H](O[C@H]2[C@H](O)[C@@H](O[C@H]3O[C@H](CO)[C@@H](O)[C@H](N)[C@H]3O)[C@H](N)C[C@@H]2N)[C@H](O)[C@@H](O)[C@@H]1O [KANAMYCIN]
4,3,O=C1OCC(OCCN2CCOCC2)=C1c1ccc(Br)cc1
5,40.8,COc1cccc(C2=C(OCCN3CCOCC3)COC2=O)c1
6,25.5,O=C1OCC(OCCN2CCOCC2)=C1c1cccc(Br)c1
7,1.3,O=C1OCC(OCCN2CCOCC2)=C1c1ccc(Cl)cc1
8,10.4,O=C1OCC(OCCN2CCOCC2)=C1c1ccccc1
9,16.5,CN1CCN(CCOC2=C(c3ccccc3)C(=O)OC2)CC1
10,34.3,CCCNCCOC1=C(c2ccccc2)C(=O)OC1

# Tested on: Escherichia coli
# Assay: Antibacterial activity against Escherichia coli ATCC 35218 after 24 hrs by MTT colorimetric method
# Format: functional
# Conditions: ATCC 35218, 24 h
row,MIC50 [µg/mL],SMILES
1,2.7,CC1(C)S[C@@H]2[C@H](NC(=O)Cc3ccccc3)C(=O)N2[C@H]1C(=O)O [PENICILLIN G]
2,> 50,O=C1OCC(OCCN2CCOCC2)=C1c1cccc(O)c1
3,> 50,O=C1OCC(OCCN2CCOCC2)=C1c1ccc(O)cc1
4,> 50,O=C1OCC(OCCN2CCOCC2)=C1c1ccc(Br)cc1
5,> 50,COc1cccc(C2=C(OCCN3CCOCC3)COC2=O)c1
6,> 50,O=C1OCC(OCCN2CCOCC2)=C1c1cccc(Br)c1
7,> 50,O=C1OCC(OCCN2CCOCC2)=C1c1ccc(Cl)cc1
8,> 50,O=C1OCC(OCCN2CCOCC2)=C1c1ccccc1
9,> 50,CN1CCN(CCOC2=C(c3ccccc3)C(=O)OC2)CC1
10,> 50,CCCNCCOC1=C(c2ccccc2)C(=O)OC1

# Tested on: Bacillus subtilis
# Assay: Antibacterial activity against Bacillus subtilis ATCC 6633 after 24 hrs by MTT colorimetric method
# Format: functional
# Conditions: ATCC 6633, 24 h
row,MIC50 [µg/mL],SMILES
1,47.4,O=C1OCC(OCCN2CCOCC2)=C1c1cccc(O)c1
2,2.1,O=C1OCC(OCCN2CCOCC2)=C1c1ccc(O)cc1
3,0.48,NC[C@H]1O[C@H](O[C@H]2[C@H](O)[C@@H](O[C@H]3O[C@H](CO)[C@@H](O)[C@H](N)[C@H]3O)[C@H](N)C[C@@H]2N)[C@H](O)[C@@H](O)[C@@H]1O [KANAMYCIN]
4,15.8,O=C1OCC(OCCN2CCOCC2)=C1c1ccc(Br)cc1
5,> 50,COc1cccc(C2=C(OCCN3CCOCC3)COC2=O)c1
6,> 50,O=C1OCC(OCCN2CCOCC2)=C1c1cccc(Br)c1
7,8.6,O=C1OCC(OCCN2CCOCC2)=C1c1ccc(Cl)cc1
8,47.4,O=C1OCC(OCCN2CCOCC2)=C1c1ccccc1
9,> 50,CN1CCN(CCOC2=C(c3ccccc3)C(=O)OC2)CC1
10,> 50,CCCNCCOC1=C(c2ccccc2)C(=O)OC1
